Test results published in ChEMBL document CHEMBL1145502, “Roxithromycin favorably modifies the initial phase of resistance against infection with macrolide-resistant Streptococcus pneumoniae in a murine pneumonia model” (Antimicrob Agents Chemother, 2007).
Converted amounts (≈) assume the structure as drawn. The source made the active and inactive calls. The calls are words filed in the database; no cut-off is given here.

Key:
Streptococcus pneumoniae [1] = test: Inhibition of pneumococcal surface protein A production in Streptococcus pneumoniae NMU112 lysates at 10 ug/mL after 12 hrs by Western blot relative to control; assay type: functional, organism-based
In short: (§1)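 Strain NMU112 (5 × 10⁷ CFU/ml in THY) cultured 12 h at 37°C with drug. Sonicated whole-cell lysates run on SDS-PAGE and Western blotted; bands measured by densitometry as % of drug-free culture. Two cultures per dose, three experiments (n = 5–6).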

Streptococcus pneumoniae [2] = test: Antimicrobial activity against Streptococcus pneumoniae NMUP45; assay type: functional
In short: (§2)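 Broth microdilution MIC (NCCLS method) in Mueller-Hinton broth with 3% lysed horse blood; clinical isolates NMU605 (serotype 3) and NMUP45 (serotype 4).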

Streptococcus pneumoniae [3] = test: Reduction of pneumolysin production in Streptococcus pneumoniae NMU112 lysates at 5 ug/mL after 12 hrs by Western blot relative to control; assay type: functional, organism-based
In short: (§3)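 NMU112 at 5 × 10⁷ CFU/ml in THY cultured with macrolide at 37°C for 12 h, then whole-cell sonicated lysates run on SDS-PAGE and immunoblotted for pneumolysin. Band densitometry as mean % of drug-free culture; two cultures per dose per experiment, three experiments.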

Streptococcus pneumoniae [4] = test: Antimicrobial activity against drug-resistant Streptococcus pneumoniae NMU112 infected CBA/J mouse assessed as median survival time at 10 mg/kg, po relative to control; assay type: functional
In short: (§4)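 Male CBA/J mice, 3-4 weeks old, 28-30 g. Macrolide given by oral gavage in saline for 3 days; RXM, ERY and CLR twice daily at 12-h intervals, AZM once daily. Saline controls. 24 h after the last dose, mice were infected intratracheally with 5 × 10⁴ CFU NMU112 (erm(B)/mef(A)). Kaplan-Meier survival and median survival time, log rank test; 10 mice per group per experiment.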

Streptococcus pneumoniae [5] = test: Antimicrobial activity against Streptococcus pneumoniae NMU112; assay type: functional
In short: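 Broth microdilution MIC per NCCLS in Mueller-Hinton broth with 3% lysed horse blood.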

Streptococcus pneumoniae [6] = test: Reduction of pneumolysin production in Streptococcus pneumoniae NMU112 lysates at 10 ug/mL after 12 hrs by Western blot relative to control; assay type: functional, organism-based; in short: as §3
Streptococcus pneumoniae [7] = test: Antimicrobial activity against Streptococcus pneumoniae NMU605; assay type: functional; in short: as §2
Streptococcus pneumoniae [8] = test: Antimicrobial activity against Streptococcus pneumoniae NMU112 infected in po dosed CBA/J mouse assessed as delaying in development of bacteremia […]; assay type: functional, organism-based
Streptococcus pneumoniae [9] = test: Antimicrobial activity against drug-resistant Streptococcus pneumoniae NMU112 infected CBA/J mouse assessed as median survival time at 20 mg/kg, po relative to control; assay type: functional; in short: as §4
Streptococcus pneumoniae [10] = test: Reduction in Streptococcus pneumoniae NMU112 infection induced elevation in syndecan-1 shedding in po dosed CBA/J mouse bronchoalveolar lavage fluid relative to control; assay type: functional, organism-based; conditions: Lung
In short: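 Syndecan-1 ectodomains in 100 μl BALF measured by sandwich ELISA: 281-2 capture antibody, biotinylated 281-2 detection, streptavidin-HRP/TMB, read at 450 nm. Range 2.5–245 ng/ml. Three mice per time point, triplicate, three experiments.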

Streptococcus pneumoniae [11] = test: Increase in Streptococcus pneumoniae NMU112 infection-induced reduction in MCP1 level in po dosed CBA/J mouse lung by sandwich ELISA relative to control
Streptococcus pneumoniae [12] = test: Antimicrobial activity against Streptococcus pneumoniae NMU112 infected in po dosed CBA/J mouse blood assessed as number of colony forming units after 5 days relative to control; assay type: functional
In short: (§5)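 CBA/J mice (28–30 g) dosed by oral gavage twice daily for 3 days, saline as control. Infected 24 h after the last dose with 5 × 10⁴ CFU via the oropharynx under light ketamine/xylazine anesthesia. Blood, lung homogenate and pooled BALF supernatant were plated on agar with 200 μg/ml ERY and incubated about 24 h at 37°C for CFU. Three mice per group per time point, three experiments.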

Streptococcus pneumoniae [13] = test: Antimicrobial activity against Streptococcus pneumoniae NMU605 infected CBA/J mouse assessed as animal survival at => 2.5 mg/kg, po relative to control; assay type: functional, organism-based; parameters: dose 2.5 mg/kg
Streptococcus pneumoniae [14] = test: Reduction of pneumococcal surface protein A in Streptococcus pneumoniae NMU112 infected CBA/J mouse lung lysates after 48 hrs by Western blot relative to control; assay type: functional, organism-based
In short: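 Left-lung Triton X extract (1 mg protein) immunoprecipitated with anti-PspA on protein G beads, then run on SDS-12% PAGE and Western blotted. Densitometry given as % of control. Three mice per group per time point.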

Streptococcus pneumoniae [15] = test: Antimicrobial activity against Streptococcus pneumoniae NMU112 infected in po dosed CBA/J mouse lungs assessed as reduction in number of colony forming units after 24 to 48 hr relative to control; assay type: functional, organism-based; in short: as §5
Mus musculus [16] = species on record: Mus musculus; test: Reduction of polymorphonuclear leukocytes in UV rays killed Streptococcus pneumoniae NMU112 infected CBA/J mouse bronchoalveolar lavage fluid relative to control; assay type: functional, organism-based; conditions: Lung
Lung [17] = test: Drug level in Streptococcus pneumoniae NMU112 infected CBA/J mouse lung tissue at 5 mg/kg/day, po after 24 hrs; assay type: ADME, organism-based; parameters: route oral; conditions: in vivo
In short: (§6)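 Oral gavage at 5 mg/kg/day (0.075 mg twice daily, six doses). Plasma and PBS lung homogenates were taken 24, 48 and 72 h after the last dose. Assayed by HPLC-electrochemical detection with an erythromycin internal standard; linear ranges 0.15–10.5 (plasma) and 0.4–11.8 μg/ml (lung). Five mice per time point; mean ± SD.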

Lung [18] = test: Drug level in Streptococcus pneumoniae NMU112 infected CBA/J mouse lung tissue at 5 mg/kg/day, po after 72 hrs; assay type: ADME, organism-based; parameters: route oral; conditions: in vivo; in short: as §6
Streptococcus pneumoniae [19] = test: Antimicrobial activity against drug-resistant Streptococcus pneumoniae NMU112 infected CBA/J mouse assessed as median survival time at 7.5 mg/kg, po relative to control; assay type: functional; in short: as §4
Streptococcus pneumoniae [20] = test: Reduction of pneumolysin production in Streptococcus pneumoniae NMU112 infected CBA/J mouse lung lysates after 48 hrs of infection by Western blot relative to control; assay type: functional, organism-based
In short: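 Left lungs (n, 3 per group per time point) homogenised in Tris-HCl pH 7.5 with NaCl and Triton X, then centrifuged. Extract (1 mg protein) immunoprecipitated with anti-PLY on protein G beads, run on SDS-12% PAGE and blotted. Band densitometry expressed as % of control mice after oral pretreatment and intratracheal NMU112 infection.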

Plasma [21] = test: Drug level in Streptococcus pneumoniae NMU112 infected CBA/J mouse plasma at 5 mg/kg/day, po after 48 hrs; assay type: ADME, organism-based; parameters: route oral; conditions: in vivo; in short: as §6
Streptococcus pneumoniae [22] = test: Inhibition of Streptococcus pneumoniae NMU112 induced MMP7 expression level in po dosed CBA/J mouse assessed as decrease in caseinolytic activity after 6 to 48 hrs relative to control; assay type: functional, organism-based
In short: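 Casein zymography on lung extract (100 μg protein) in 4–16% casein gels. The 19-kDa mature MMP-7 lysis band was scanned by densitometry and expressed as % of infected controls. Five to six mice per time point, three experiments.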

Streptococcus pneumoniae [23] = test: Antimicrobial activity against Streptococcus pneumoniae NMU112 infected in po dosed CBA/J mouse bronchoalveolar lavage fluid assessed as reduction in number of colony forming units after 24 to 48 hrs relative to control; assay type: functional, organism-based; conditions: Lung; in short: as §5
Streptococcus pneumoniae [24] = test: Increase in Streptococcus pneumoniae NMU112 infection-induced reduction in MCP1 level in po dosed CBA/J mouse lung after 12 to 36 hrs by sandwich ELISA relative to control; assay type: functional, organism-based
In short: (§7)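 Lung homogenate in lysis buffer with protease inhibitors, 30 min on ice, spun 12,000 × g 20 min at 4°C. KC or MCP-1 measured by sandwich ELISA, detection limit 2 pg/ml. Three mice per group per time point after infection with 5 × 10⁴ CFU, each sample in triplicate, two experiments.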

Streptococcus pneumoniae [25] = test: Reduction in Streptococcus pneumoniae NMU112 infection-induced elevation in keratinocyte-derived chemokine level in po dosed CBA/J mouse lung after 12 hrs by sandwich ELISA relative to control; assay type: functional, organism-based; in short: as §7
Streptococcus pneumoniae [26] = test: Inhibition of Streptococcus pneumoniae NMU112 infection-induced polymorphonuclear leukocytes infiltration in CBA/J mouse lung assessed as MPO activity after 12 hrs relative to control; assay type: functional, organism-based
In short: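 Lungs (n = 4 per group per time point) removed after blood collection, weighed and frozen, then assayed with an MPO kit. Activity given as units per mg protein.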

Streptococcus pneumoniae [27] = test: Antimicrobial activity against Streptococcus pneumoniae NMU112 infected in po dosed CBA/J mouse blood assessed as number of colony forming units after 6 days relative to control; assay type: functional; in short: as §5
Plasma [28] = test: Drug level in Streptococcus pneumoniae NMU112 infected CBA/J mouse plasma at 5 mg/kg/day, po after 24 hrs; assay type: ADME, organism-based; parameters: route oral; conditions: in vivo; in short: as §6
Streptococcus pneumoniae [29] = test: Antimicrobial activity against drug-resistant Streptococcus pneumoniae NMU112 infected CBA/J mouse assessed as median survival time at 5 mg/kg, po relative to control; assay type: functional; in short: as §4
Plasma [30] = test: Drug level in Streptococcus pneumoniae NMU112 infected CBA/J mouse plasma at 5 mg/kg/day, po after 72 hrs; assay type: ADME, organism-based; parameters: route oral; conditions: in vivo; in short: as §6
Streptococcus pneumoniae [31] = test: Antimicrobial activity against Streptococcus pneumoniae NMU112 infected in po dosed CBA/J mouse blood assessed as number of colony forming units after 4 days relative to control; assay type: functional; in short: as §5
Streptococcus pneumoniae [32] = test: Antimicrobial activity against Streptococcus pneumoniae NMU112 infected in po dosed CBA/J mouse blood assessed as number of colony forming units after 7 days relative to control; assay type: functional; in short: as §5
Lung [33] = test: Drug level in Streptococcus pneumoniae NMU112 infected CBA/J mouse lung tissue at 5 mg/kg/day, po after 48 hrs; assay type: ADME, organism-based; parameters: route oral; conditions: in vivo; in short: as §6
Streptococcus pneumoniae [34] = test: Reduction in Streptococcus pneumoniae NMU112 infection-induced elevation in keratinocyte-derived chemokine level in po dosed CBA/J mouse bronchoalveolar lavage fluid after 8 hrs by sandwich ELISA relative to control; assay type: functional, organism-based; conditions: Lung
Streptococcus pneumoniae [35] = test: Antimicrobial activity against drug-resistant Streptococcus pneumoniae NMU112 infected CBA/J mouse assessed as animal survival at 1.25 mg/kg, po; assay type: functional, organism-based; parameters: dose 1.25 mg/kg; in short: as §4
Mus musculus [36] = species on record: Mus musculus; test: Reduction of MMP7 expression level in UV rays killed Streptococcus pneumoniae NMU112 infected CBA/J mouse bronchoalveolar lavage fluid relative to control; assay type: functional, organism-based; conditions: Lung
Streptococcus pneumoniae [37] = test: Antimicrobial activity against Streptococcus pneumoniae NMUP45 infected CBA/J mouse assessed as animal survival at => 5 mg/kg, po relative to control; assay type: functional, organism-based; parameters: dose 5 mg/kg
Streptococcus pneumoniae [38] = test: Inhibition of pneumococcal surface protein A production in Streptococcus pneumoniae NMU112 lysates at 5 ug/mL after 12 hrs by Western blot relative to control; assay type: functional, organism-based; in short: as §1

CC[C@H]1OC(=O)[C@H](C)[C@@H](O[C@H]2C[C@@](C)(OC)[C@@H](O)[C@H](C)O2)[C@H](C)[C@@H](O[C@@H]2O[C@H](C)C[C@H](N(C)C)[C@H]2O)[C@](C)(O)C[C@@H](C)C(=O)[C@H](C)[C@@H](O)[C@]1(C)O [ERYTHROMYCIN]
Activity (Streptococcus pneumoniae [1]): Active | MIC (Streptococcus pneumoniae [2]): 2 µg/mL (≈ 2.73 µM) | Activity (Streptococcus pneumoniae [3]): Active | MST (Streptococcus pneumoniae [4]): 5.27 days | MIC (Streptococcus pneumoniae [5]): ≥ 256 µg/mL | Activity (Streptococcus pneumoniae [6]): Active | MIC (Streptococcus pneumoniae [7]): 0.03 µg/mL (≈ 0.0409 µM) | Activity (Streptococcus pneumoniae [8]): Active | MST (Streptococcus pneumoniae [9]): 6.78 days

CC[C@H]1OC(=O)[C@H](C)[C@@H](O[C@H]2C[C@@](C)(OC)[C@@H](O)[C@H](C)O2)[C@H](C)[C@@H](O[C@@H]2O[C@H](C)C[C@H](N(C)C)[C@H]2O)[C@](C)(O)C[C@@H](C)/C(=N\OCOCCOC)[C@H](C)[C@@H](O)[C@]1(C)O [ROXITHROMYCIN]
MIC (Streptococcus pneumoniae [2]): 4 µg/mL (≈ 4.78 µM) | Activity (Streptococcus pneumoniae [10]): Active | Activity (Streptococcus pneumoniae [11]): Active | log10CFU/ml (Streptococcus pneumoniae [12]): 3.68 | Activity (Streptococcus pneumoniae [13]): Active | Activity (Streptococcus pneumoniae [14]): Active | Activity (Streptococcus pneumoniae [3]): inactive | Activity (Streptococcus pneumoniae [15]): Active | MST (Streptococcus pneumoniae [4]): 6.6 days | Activity (Mus musculus [16]): Active | Concn (Lung [17]): 5220 ng/mL | Concn (Lung [18]): 650 ng/mL | MIC (Streptococcus pneumoniae [5]): ≥ 256 µg/mL | MST (Streptococcus pneumoniae [19]): 6.3 days | Activity (Streptococcus pneumoniae [20]): Active | Concn (Plasma [21]): 1360 ng/mL | Activity (Streptococcus pneumoniae [22]): Active | Activity (Streptococcus pneumoniae [23]): Active | MIC (Streptococcus pneumoniae [7]): 0.06 µg/mL (≈ 0.0717 µM) | Activity (Streptococcus pneumoniae [24]): Active | Activity (Streptococcus pneumoniae [25]): Active | Activity (Streptococcus pneumoniae [26]): Active | log10CFU/ml (Streptococcus pneumoniae [27]): 4.27 | Concn (Plasma [28]): 3870 ng/mL | MST (Streptococcus pneumoniae [29]): 5.8 days | Concn (Plasma [30]): 540 ng/mL | log10CFU/ml (Streptococcus pneumoniae [31]): 2.14 | log10CFU/ml (Streptococcus pneumoniae [32]): >=5.11 | Concn (Lung [33]): 2870 ng/mL | Activity (Streptococcus pneumoniae [34]): Active | Activity (Streptococcus pneumoniae [35]): inactive | Activity (Mus musculus [36]): Active | Activity (Streptococcus pneumoniae [37]): Active | Activity (Streptococcus pneumoniae [38]): inactive
